ChEMBL document CHEMBL5058577, “EUbOPEN Chemogenomics Library 2 (Multiplex)” (2022)

Test system: HEK-293T
Assay: Multiplex assay against HEK293T
Assay type: toxicity, cell-based
Conditions: human
Method in brief: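 With compound added, live cells were imaged on a CQ1 microscope at 37°C and 5% CO2; staining with Hoechst33342, BioTracker Green Microtubule Cytoskeleton Dye, MitoTracker Red and Annexin V Alexa Fluor 680 had been done at seeding. The CellPathfinder machine-learning gating scheme split cells into Hoechst high-intensity objects or normal cells, normal cells into healthy, pyknosed or fragmented nuclei, and pyknosed cells into mitotic or apoptotic. The tubulin, mitochondrial-mass and membrane-permeability phenotypes are per cents of healthy-nucleus cells.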

[1] = 12 h, 1 µM, compound concentration 1 uM, replicate 1
[2] = 12 h, 1 µM, compound concentration 1 uM, replicate 2
[3] = 12 h, 10 µM, compound concentration 10 uM, replicate 1
[4] = 12 h, 10 µM, compound concentration 10 uM, replicate 2
[5] = 24 h, 1 µM, compound concentration 1 uM, replicate 1
[6] = 24 h, 1 µM, compound concentration 1 uM, replicate 2
[7] = 24 h, 10 µM, compound concentration 10 uM, replicate 1
[8] = 24 h, 10 µM, compound concentration 10 uM, replicate 2
[9] = 48 h, 1 µM, compound concentration 1 uM, replicate 1
[10] = 48 h, 1 µM, compound concentration 1 uM, replicate 2
[11] = 48 h, 10 µM, compound concentration 10 uM, replicate 1
[12] = 48 h, 10 µM, compound concentration 10 uM, replicate 2

Structure (SMILES): Cc1cc(=O)n(C)c2cc(N3C(=O)CC[C@H](NS(=O)(=O)CC(C)C)[C@H]3c3ccc(Cl)cc3)ccc12
- Population Apoptotic (%) [1]: 43%
- Population Fragmented Nuclei (%) [1]: 7%
- Population Healthy Nuclei (%) [1]: 83%
- Population Hoechst High Intensity Objects (%) [1]: 8%
- Population Membrane Permeable-Phenotype (%) [1]: 0%
- Population Mitochondria Different-Phenotype (%) [1]: 41%
- Population Mitotic Cells (%) [1]: 56%
- Population Normal (%) [1]: 91%
- Population Pyknosed Nuclei (%) [1]: 8%
- Population Tubulin-Different-Phenotype (%) [1]: 32%
- Total Cell Count [1]: 454
- Population Apoptotic (%) [2]: 63%
- Population Fragmented Nuclei (%) [2]: 6%
- Population Healthy Nuclei (%) [2]: 78%
- Population Hoechst High Intensity Objects (%) [2]: 6%
- Population Mitochondria Different-Phenotype (%) [2]: 53%
- Population Mitotic Cells (%) [2]: 36%
- Population Normal (%) [2]: 93%
- Population Pyknosed Nuclei (%) [2]: 14%
- Population Tubulin-Different-Phenotype (%) [2]: 14%
- Total Cell Count [2]: 265
- Population Apoptotic (%) [3]: 47%
- Population Fragmented Nuclei (%) [3]: 4%
- Population Healthy Nuclei (%) [3]: 70%
- Population Hoechst High Intensity Objects (%) [3]: 11%
- Population Membrane Permeable-Phenotype (%) [3]: 0%
- Population Mitochondria Different-Phenotype (%) [3]: 75%
- Population Mitotic Cells (%) [3]: 52%
- Population Normal (%) [3]: 88%
- Population Pyknosed Nuclei (%) [3]: 24%
- Population Tubulin-Different-Phenotype (%) [3]: 81%
- Total Cell Count [3]: 368
- Population Apoptotic (%) [4]: 50%
- Population Fragmented Nuclei (%) [4]: 6%
- Population Healthy Nuclei (%) [4]: 66%
- Population Hoechst High Intensity Objects (%) [4]: 16%
- Population Mitochondria Different-Phenotype (%) [4]: 86%
- Population Mitotic Cells (%) [4]: 49%
- Population Normal (%) [4]: 83%
- Population Pyknosed Nuclei (%) [4]: 27%
- Population Tubulin-Different-Phenotype (%) [4]: 66%
- Total Cell Count [4]: 331
- Population Apoptotic (%) [5]: 33%
- Population Fragmented Nuclei (%) [5]: 9%
- Population Healthy Nuclei (%) [5]: 81%
- Population Hoechst High Intensity Objects (%) [5]: 4%
- Population Membrane Permeable-Phenotype (%) [5]: 0%
- Population Mitochondria Different-Phenotype (%) [5]: 25%
- Population Mitotic Cells (%) [5]: 66%
- Population Normal (%) [5]: 95%
- Population Pyknosed Nuclei (%) [5]: 9%
- Population Tubulin-Different-Phenotype (%) [5]: 19%
- Total Cell Count [5]: 646
- Population Apoptotic (%) [6]: 36%
- Population Fragmented Nuclei (%) [6]: 4%
- Population Healthy Nuclei (%) [6]: 82%
- Population Hoechst High Intensity Objects (%) [6]: 5%
- Population Membrane Permeable-Phenotype (%) [6]: 1%
- Population Mitochondria Different-Phenotype (%) [6]: 42%
- Population Mitotic Cells (%) [6]: 63%
- Population Normal (%) [6]: 94%
- Population Pyknosed Nuclei (%) [6]: 13%
- Population Tubulin-Different-Phenotype (%) [6]: 17%
- Total Cell Count [6]: 327
- Population Apoptotic (%) [7]: 34%
- Population Fragmented Nuclei (%) [7]: 7%
- Population Healthy Nuclei (%) [7]: 72%
- Population Hoechst High Intensity Objects (%) [7]: 9%
- Population Membrane Permeable-Phenotype (%) [7]: 0%
- Population Mitochondria Different-Phenotype (%) [7]: 67%
- Population Mitotic Cells (%) [7]: 65%
- Population Normal (%) [7]: 90%
- Population Pyknosed Nuclei (%) [7]: 19%
- Population Tubulin-Different-Phenotype (%) [7]: 67%
- Total Cell Count [7]: 419
- Population Apoptotic (%) [8]: 76%
- Population Fragmented Nuclei (%) [8]: 8%
- Population Healthy Nuclei (%) [8]: 67%
- Population Hoechst High Intensity Objects (%) [8]: 22%
- Population Mitochondria Different-Phenotype (%) [8]: 85%
- Population Mitotic Cells (%) [8]: 23%
- Population Normal (%) [8]: 77%
- Population Pyknosed Nuclei (%) [8]: 23%
- Population Tubulin-Different-Phenotype (%) [8]: 71%
- Total Cell Count [8]: 328
- Population Apoptotic (%) [9]: 25%
- Population Fragmented Nuclei (%) [9]: 14%
- Population Healthy Nuclei (%) [9]: 78%
- Population Hoechst High Intensity Objects (%) [9]: 3%
- Population Membrane Permeable-Phenotype (%) [9]: 0%
- Population Mitochondria Different-Phenotype (%) [9]: 17%
- Population Mitotic Cells (%) [9]: 74%
- Population Normal (%) [9]: 96%
- Population Pyknosed Nuclei (%) [9]: 6%
- Population Tubulin-Different-Phenotype (%) [9]: 15%
- Total Cell Count [9]: 985
- Population Apoptotic (%) [10]: 31%
- Population Fragmented Nuclei (%) [10]: 11%
- Population Healthy Nuclei (%) [10]: 79%
- Population Hoechst High Intensity Objects (%) [10]: 7%
- Population Mitochondria Different-Phenotype (%) [10]: 20%
- Population Mitotic Cells (%) [10]: 68%
- Population Normal (%) [10]: 92%
- Population Pyknosed Nuclei (%) [10]: 9%
- Population Tubulin-Different-Phenotype (%) [10]: 17%
- Total Cell Count [10]: 454
- Population Apoptotic (%) [11]: 56%
- Population Fragmented Nuclei (%) [11]: 12%
- Population Healthy Nuclei (%) [11]: 77%
- Population Hoechst High Intensity Objects (%) [11]: 10%
- Population Membrane Permeable-Phenotype (%) [11]: 1%
- Population Mitochondria Different-Phenotype (%) [11]: 67%
- Population Mitotic Cells (%) [11]: 43%
- Population Normal (%) [11]: 89%
- Population Pyknosed Nuclei (%) [11]: 10%
- Population Tubulin-Different-Phenotype (%) [11]: 58%
- Total Cell Count [11]: 548
- Population Apoptotic (%) [12]: 66%
- Population Healthy Nuclei (%) [12]: 67%
- Population Hoechst High Intensity Objects (%) [12]: 19%
- Population Membrane Permeable-Phenotype (%) [12]: 0%
- Population Mitochondria Different-Phenotype (%) [12]: 76%
- Population Mitotic Cells (%) [12]: 33%
- Population Normal (%) [12]: 80%
- Population Pyknosed Nuclei (%) [12]: 19%
- Population Tubulin-Different-Phenotype (%) [12]: 56%
- Total Cell Count [12]: 371
